Reference: ChEMBL document CHEMBL3351959, “Antinociceptive and antidepressant-like action of endomorphin-2 analogs with proline surrogates in position 2” (Bioorg Med Chem, 2014)
Calls of active or inactive are those of the source.

What was measured:
Mus musculus [1] = assay: Antinociceptive activity in mouse assessed as inhibition of EM-2-induced jumping at 1 ug, icv by hot-plate test; assay type: functional, organism-based
Rattus norvegicus [2] = organism: Rattus norvegicus; assay: Selectivity ratio of IC50 for KOR in guinea pig brain membranes to IC50 for MOR in rat brain membranes; assay type: cell membranes
Outline: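 Ratio of the KOR IC50, from displacement of [³H]nor-BNI in guinea pig brain membranes, to the MOR IC50, from displacement of [³H]DAMGO in rat brain membranes. Three independent experiments in duplicate.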

[3] = target: Delta-type opioid receptor (Rattus norvegicus, UniProt P33533); assay: Displacement of [3H](Ile5,6)deltorphin-2 from DOR in rat brain membranes; assay type: cell membranes, Membrane
Outline: (§1)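 Competitive binding on rat brain membranes: displacement of [³H]DAMGO (MOR) or [³H][Ile5,6]deltorphin-2 (DOR), reported as IC50. Three independent experiments, each run in duplicate, given as mean ± SEM. The DOR/MOR ratio is calculated from these IC50 values.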

Mus musculus [4] = assay: Antinociceptive activity in mouse assessed as inhibition of EM-2-induced jumping at 3 ug, icv co-administered with beta-funaltrexamine by hot-plate test; assay type: functional, organism-based
Outline: (§2)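 Hot-plate jumping latency in mice given the peptide at 3 µg/animal icv together with β-FNA (1 µg/animal), naltrindole (1 µg/animal) or nor-BNI (5 µg/animal, per the figure legend). Result is expressed as %MPE with a 240 s cut-off; 10 mice per group; one-way ANOVA with Student–Newman–Keuls.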

Mus musculus [5] = assay: Antidepressant activity in mouse assessed as reduction in immobility time at 3 ug, icv co-administered with naltrindole measured 10 mins post-dose by forced swim test; assay type: functional, organism-based
Outline: (§3)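 Forced swim test in mice with the peptide at 3 µg/animal icv, co-injected with β-FNA (1 µg/animal), naltrindole (1 µg/animal) or nor-BNI (5 µg/animal). Swim starts 10 min after injection; 6-min session in water at 22 ± 1 °C; automated scoring of total immobility; 10 mice per group.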

Mus musculus [6] = assay: Antidepressant activity in mouse assessed as reduction in immobility time at 3 ug, icv co-administered with beta-funaltrexamine measured 10 mins post-dose by forced swim test; assay type: functional, organism-based; outline: as §3
Mus musculus [7] = assay: Antidepressant activity in icv dosed mouse assessed as reduction in immobility time measured 10 mins post-dose by forced swim test; assay type: functional, organism-based
Outline: (§4)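 Mice given a vehicle or peptide icv, then 20 min before testing kept in small individual cages at 22 ± 1 °C. The test begins 10 min after injection: groups of four swim for 6 min in Plexiglas cylinders (14 cm internal diameter) holding water at 22 ± 1 °C to 12 cm depth. Total immobility is scored by an automated system. Dose range 0.3–10 µg/animal; 10 mice per group.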

Mus musculus [8] = assay: Antinociceptive activity in icv dosed mouse assessed as inhibition of EM-2-induced jumping by hot-plate test; assay type: functional, organism-based
Outline: (§5)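 Hot-plate test in mice. Peptides are dissolved in DMSO, diluted with saline and given icv into the left ventricle (0.1–10 µg/animal). The read-out is latency to jumping, expressed as %MPE = (test − control latency)/(cut-off − control latency) × 100, with a 240 s cut-off. 10 mice per group.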

[9] = Half life in rat brain homogenate by RP-HPLC analysis; assay type: ADME, tissue-based
Outline: (§6)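 Peptides are incubated at 37 °C with rat brain homogenate as the protease source. Samples taken at 0, 7.5, 15, 22.5, 30 and 60 min are analysed by RP-HPLC to derive the degradation rate constant k and the half-life. Three independent experiments in duplicate; mean ± SEM.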

Mus musculus [10] = assay: Antidepressant activity in mouse assessed as reduction in immobility time at 3 ug, icv co-administered with nor-binaltorphimine measured 10 mins post-dose by forced swim test; assay type: functional, organism-based; outline: as §3
Mu-type opioid receptor = Mu-type opioid receptor (Rattus norvegicus, UniProt P33535); assay: Displacement of [3H]DAMGO from MOR in rat brain membranes; assay type: cell membranes, Membrane; outline: as §1
Mus musculus [11] = assay: Antinociceptive activity in mouse assessed as inhibition of EM-2-induced jumping at 3 ug, icv co-administered with nor-binaltorphimine by hot-plate test; assay type: functional, organism-based; outline: as §2
[12] = target: Kappa-type opioid receptor (Cavia porcellus, UniProt P41144); assay: Displacement of [3H]nor-BNI from KOR in guinea pig brain membranes; assay type: cell membranes, Membrane
Rattus norvegicus [13] = organism: Rattus norvegicus; assay: Selectivity ratio of IC50 for DOR in rat brain membranes to IC50 for MOR in rat brain membranes; assay type: cell membranes; outline: as §1
Mus musculus [14] = assay: Antidepressant-like activity in mouse assessed as horizontal locomotor activity at 3 ug, icv measured […] post-dose by locomotor activity assay; assay type: organism-based; conditions: in vivo, icv_or_intrathecal, 20 min
Mus musculus [15] = assay: Antinociceptive activity in mouse assessed as inhibition of EM-2-induced jumping at 3 ug, icv co-administered with naltrindole by hot-plate test; assay type: functional, organism-based; outline: as §2
Brain = assay: Stability in rat brain homogenate assessed as degradation rate constant measured up to 60 mins by RP-HPLC analysis; assay type: ADME, tissue-based; conditions: 1 h; outline: as §6
Mus musculus [16] = assay: Antidepressant activity in mouse assessed as reduction in immobility time at 3 ug, icv measured 10 mins post-dose by tail suspension test; assay type: functional, organism-based
Outline: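 Tail suspension: mice held 20 min beforehand in small individual cages. Ten minutes after an icv injection of vehicle or peptide (3 µg/animal), each mouse is suspended by the tail with adhesive tape and immobility is recorded. 10 mice per group.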

Mus musculus [17] = assay: Antidepressant activity in mouse assessed as reduction in immobility time at 3 to 10 ug, icv measured 10 mins post-dose by forced swim test; assay type: functional, organism-based; outline: as §4
Mus musculus [18] = assay: Antinociceptive activity in mouse assessed as inhibition of EM-2-induced jumping at 3 ug, icv by hot-plate test; assay type: functional, organism-based; outline: as §5
Mus musculus [19] = assay: Toxicity in mouse assessed as mortality at >3 ug, icv; assay type: organism-based; conditions: in vivo, icv_or_intrathecal
Mus musculus [20] = assay: Antidepressant activity in mouse assessed as reduction in immobility time at 3 ug, icv measured 10 mins post-dose by forced swim test; assay type: functional, organism-based; outline: as §4
Mus musculus [21] = assay: Toxicity in mouse assessed as increase in immobility time at >3 ug, icv by forced swim test; assay type: organism-based; conditions: in vivo, icv_or_intrathecal

Chain of Delta-type opioid receptor (P33533 whole entry): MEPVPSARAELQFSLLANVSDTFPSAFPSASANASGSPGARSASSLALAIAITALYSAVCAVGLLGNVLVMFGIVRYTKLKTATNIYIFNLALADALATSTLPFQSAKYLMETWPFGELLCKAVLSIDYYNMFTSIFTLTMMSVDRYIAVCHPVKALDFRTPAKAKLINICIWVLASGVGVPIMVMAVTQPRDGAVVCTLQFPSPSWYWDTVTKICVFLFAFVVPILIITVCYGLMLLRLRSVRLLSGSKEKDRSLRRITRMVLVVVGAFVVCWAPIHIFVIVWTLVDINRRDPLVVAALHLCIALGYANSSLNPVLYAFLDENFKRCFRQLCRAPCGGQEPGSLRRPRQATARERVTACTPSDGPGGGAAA
Chain of Kappa-type opioid receptor (P41144 whole entry): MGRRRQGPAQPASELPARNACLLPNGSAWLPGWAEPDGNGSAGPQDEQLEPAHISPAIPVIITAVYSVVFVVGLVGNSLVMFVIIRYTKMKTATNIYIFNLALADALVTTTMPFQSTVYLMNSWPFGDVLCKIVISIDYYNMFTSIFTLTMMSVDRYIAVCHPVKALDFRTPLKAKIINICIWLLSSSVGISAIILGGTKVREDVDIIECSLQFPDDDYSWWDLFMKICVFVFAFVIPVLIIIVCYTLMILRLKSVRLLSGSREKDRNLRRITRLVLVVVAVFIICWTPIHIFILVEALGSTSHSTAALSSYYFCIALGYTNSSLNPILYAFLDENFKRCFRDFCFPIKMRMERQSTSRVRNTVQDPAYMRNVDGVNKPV
Chain of Mu-type opioid receptor (P33535 whole entry): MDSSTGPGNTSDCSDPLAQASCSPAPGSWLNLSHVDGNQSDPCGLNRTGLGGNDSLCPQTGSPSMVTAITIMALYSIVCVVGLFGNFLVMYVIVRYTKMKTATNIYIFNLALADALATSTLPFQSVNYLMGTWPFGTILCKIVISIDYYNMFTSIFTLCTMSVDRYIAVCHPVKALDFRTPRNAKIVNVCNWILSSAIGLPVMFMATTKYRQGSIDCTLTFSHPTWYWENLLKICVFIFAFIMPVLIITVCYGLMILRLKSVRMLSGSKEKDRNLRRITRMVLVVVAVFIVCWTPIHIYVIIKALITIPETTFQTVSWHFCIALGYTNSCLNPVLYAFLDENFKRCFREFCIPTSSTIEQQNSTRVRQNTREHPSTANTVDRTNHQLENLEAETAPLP

Structure (SMILES) | inhibition (Mus musculus [1]) | Ratio IC50 (Rattus norvegicus [2]) | IC50 [3] [nM] | half-life [9] [min] | IC50 (Mu-type opioid receptor) [nM] | IC50 [12] [nM] | Ratio IC50 (Rattus norvegicus [13]) | K (Brain) [min⁻¹] | Activity (Mus musculus [16]) | other results
COC(=O)/C=C/C(=O)N[C@@H]1CC[C@@]2(O)[C@H]3Cc4ccc(O)c5c4[C@@]2(CCN3CC2CC2)[C@H]1O5 | inactive |  |  |  |  |  |  |  |  | 
NC(=O)[C@H](Cc1ccccc1)NC(=O)[C@H](Cc1ccccc1)NC(=O)[C@H]1CN(C(=O)[C@@H](N)Cc2ccc(O)cc2)C[C@@H]1c1ccccc1 (mixture of isomers) |  | 31.9 | 9.06 | 32.5 | 0.85 | 27.1 | 10.7 | 0.0212 | Active | inhibition (Mus musculus [4]): inactive; Activity (Mus musculus [5]): inactive; Activity (Mus musculus [6]): Active; Activity (Mus musculus [7]): Dose-dependent effect; inhibition (Mus musculus [8]): Dose-dependent effect; Activity (Mus musculus [10]): inactive; inhibition (Mus musculus [11]): Active; Activity (Mus musculus [14]): Non-toxic; inhibition (Mus musculus [15]): Active; Activity (Mus musculus [17]): Active
NC(=O)[C@H](Cc1ccccc1)NC(=O)[C@H](Cc1ccccc1)NC(=O)[C@@H]1CN(C(=O)[C@@H](N)Cc2ccc(O)cc2)C[C@H]1c1ccccc1 (mixture of isomers) |  | > 1000 | > 1000 | 38.3 | 2.91 | > 1000 | > 1000 | 0.018 | inactive | inhibition (Mus musculus [18]): inactive; Activity (Mus musculus [19]): Toxic; Activity (Mus musculus [20]): inactive; Activity (Mus musculus [21]): Toxic
Oc1ccc2c3c1O[C@H]1c4[nH]c5ccccc5c4C[C@@]4(O)[C@@H](C2)N(CC2CC2)CC[C@]314 | inactive |  |  |  |  |  |  |  |  | 
Oc1ccc2c3c1O[C@H]1c4[nH]c5c(c4C[C@@]4(O)[C@@H](C2)N(CC2CC2)CC[C@]314)C[C@@]1(O)[C@H]2Cc3ccc(O)c4c3[C@@]1(CCN2CC1CC1)[C@H]5O4 | inactive |  |  |  |  |  |  |  |  | 
NC(=O)[C@H](Cc1ccccc1)NC(=O)[C@H](Cc1ccccc1)NC(=O)[C@@H]1CCCN1C(=O)[C@@H](N)Cc1ccc(O)cc1 [ENDOMORPHIN 2] |  |  |  | 6 |  |  |  |  |  | 
